Rows were chosen to be rich in hits. Some 29% of all compounds tested hit in one or more screens of this group.
E coli WT exp: growth inhibitors of E. coli BW25113 wild type | OD600 absorbance | growth inhibition, % at 100 µM | 98,000 compounds, 0.15% hits;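 active means growth inhibition above about 50% at one test dose, limit read from the data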;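 further: growth measured after 20 h incubation at 37 °C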
Ecoli tolC: E. coli tolC mutant growth inhibition | E. coli BW25113 tolC mutant growth, OD615 | growth inhibition, % at 10 µM (by protocol) | 65,000 compounds, 2.2% hits | AID 573;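 active means growth inhibition at or above a cutoff equal to the mean over every tested compound plus 3 SD, cut at about 60% in these data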;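 further: growth measured after 20 h incubation at 37 °C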
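Material: E. coli BW25113 ΔtolC::kan, tolC deletion mutant strain. Measure: percent growth inhibition. Schedule: 37 °C, 20 h exposure. Doses: single-point testing at 10 µM. Signal: A615 absorbance measurement. Buffer or medium: kanamycin-containing LB broth (50 µg/mL).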
CYP2C19 inhib: inhibitors of human CYP2C19. CYP2C19 Supersomes, luciferin-H EGE luminescence, 30 min. inhibition, % at 5 µM. 96,000 compounds, 21% hits;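 active means CYP2C19 inhibition above a set limit at 5 µM in the primary screen, cut at about 50% in these data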;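 further: plate controls were negative control wells for no effect and 2.5 mM tranylcypromine positive control for full effect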
Target sequence (P33261 whole entry, looked up): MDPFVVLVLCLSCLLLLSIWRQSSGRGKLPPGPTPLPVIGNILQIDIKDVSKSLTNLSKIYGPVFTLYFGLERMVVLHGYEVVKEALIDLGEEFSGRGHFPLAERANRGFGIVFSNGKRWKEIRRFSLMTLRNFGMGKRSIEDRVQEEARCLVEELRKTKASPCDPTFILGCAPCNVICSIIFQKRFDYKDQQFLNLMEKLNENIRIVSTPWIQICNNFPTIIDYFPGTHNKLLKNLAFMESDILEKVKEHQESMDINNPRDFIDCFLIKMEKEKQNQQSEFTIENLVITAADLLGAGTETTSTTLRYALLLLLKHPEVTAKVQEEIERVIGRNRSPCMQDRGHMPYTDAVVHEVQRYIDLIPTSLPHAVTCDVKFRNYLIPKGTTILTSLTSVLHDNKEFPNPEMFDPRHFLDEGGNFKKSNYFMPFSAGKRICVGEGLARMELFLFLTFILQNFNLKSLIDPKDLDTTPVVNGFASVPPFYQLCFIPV
CYP2C9 act: increases human cytochrome P450 2C9 activity. P11712. recombinant CYP2C9, luciferin-H conversion, luminescence; stronger effect = higher value; factor 1 = untreated enzyme, 0 = blocked. activation factor at 5 µM. 96,000 compounds, 1.4% hits. AID 1024;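 active means activation factor of 2 or more for CYP2C9 at a 5 µM dose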;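 further: 0 = sulfaphenazole-blocked wells and 1 = vehicle-only wells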
CYP2C19 act: activators of human cytochrome P450 2C19; P33261; 96,000 tested, under 10 active; recombinant CYP2C19, luciferin-H EGE luminescence; stronger effect = higher value; 0 = fully inhibited enzyme, 1 = untreated enzyme; AID 1025; activation factor at 5 µM;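 active means activation factor of at least 2 at 5 µM in the primary screen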;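 further: 0 = wells with 2.5 mM tranylcypromine and 1 = vehicle-only wells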
CYP2C9 inhib: blocks human cytochrome P450 2C9; 96,000 compounds, 20% hits; inhibition, % at 5 µM; CYP2C9 Supersomes, luciferin-H conversion, luminescence;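 active means blocking of liver enzyme CYP2C9 beyond about 50% at 5 µM, limit read from the data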
An asterisk follows results filed as active.

Results for O=C(Oc1ccc(-c2nnco2)cc1)N1CCCCC1 ?
E coli WT exp: 5; Ecoli tolC: -9; CYP2C19 inhib: 77*; CYP2C9 act: 0.7; CYP2C19 act: 0.2; CYP2C9 inhib: 30

How did COc1ccnc(N=CNOCc2ccc(C)cc2)c1C#N do in these assays?
E coli WT exp: -2; CYP2C19 inhib: 14; CYP2C9 act: 0.8; CYP2C19 act: 0.9; CYP2C9 inhib: 17

Results for Cn1nnnc1SCc1cn2cccnc2n1 ?
E coli WT exp: -1; Ecoli tolC: -18; CYP2C19 inhib: -16; CYP2C9 act: 1.2; CYP2C19 act: 1.2; CYP2C9 inhib: -16

What do the screens show for `COCCCNS(=O)(=O)c1ccc2c3c(cccc13)C(=O)S2`?
E coli WT exp: 1; Ecoli tolC: -3

How did COc1ccc(CC(=O)NNC(=S)Nc2ccc(Br)cc2)cc1 do in these assays?
E coli WT exp: 8; CYP2C19 inhib: 42; CYP2C9 act: 0.5; CYP2C19 act: 0.6; CYP2C9 inhib: 52*

Results for COc1ccc(NC(=O)c2ccc(C(=O)c3ccccc3)o2)cc1 ?
E coli WT exp: 6; Ecoli tolC: -6; CYP2C19 inhib: 4; CYP2C9 act: 0.6; CYP2C19 act: 1; CYP2C9 inhib: 38

How did CCc1cccc2c(=O)c(C(=O)N3CCCCCC3)c[nH]c12 do in these assays?
E coli WT exp: -4; Ecoli tolC: -8; CYP2C19 inhib: 2; CYP2C9 act: 0.9; CYP2C19 act: 1; CYP2C9 inhib: 5

What do the screens show for `COc1ccc2c(C)cc(SCC#N)nc2c1`?
E coli WT exp: 2; Ecoli tolC: 8; CYP2C19 inhib: 46; CYP2C9 act: 1.6; CYP2C19 act: 0.5; CYP2C9 inhib: -57

Results for O=C(COC(=O)C1CC1)Nc1ccc(OC(F)F)cc1 ?
E coli WT exp: 12; CYP2C19 inhib: 77*; CYP2C9 act: 0.8; CYP2C19 act: 0.2; CYP2C9 inhib: 16

How did CCCCC(CC)C1OCC(CN2CCCC2)O1 (stereo unspecified) do in these assays?
E coli WT exp: 3; CYP2C19 inhib: 17; CYP2C9 act: 1; CYP2C19 act: 0.8; CYP2C9 inhib: -1

What do the screens show for `Cc1cc(N2C(=O)C3C4C=CC(C4)C3C2=O)ccc1Br` (stereo unspecified)?
E coli WT exp: 1; Ecoli tolC: -13; CYP2C19 inhib: 73*; CYP2C9 act: 0.8; CYP2C19 act: 0.3; CYP2C9 inhib: 24

Results for COC(=O)c1cc(C(=O)OC)n(Cc2ccc(Br)cc2)n1 ?
E coli WT exp: 9; CYP2C19 inhib: 91*; CYP2C9 act: 0.4; CYP2C19 act: 0.1; CYP2C9 inhib: 58*

Results for CS(=O)(=O)Nc1cccc2cccnc12 ?
E coli WT exp: 21; Ecoli tolC: -6; CYP2C19 inhib: 5; CYP2C9 act: 2.4*; CYP2C19 act: 1; CYP2C9 inhib: -136

Results for COc1ccc(OC)c(NS(=O)(=O)c2ccc3c(c2)n(C)c(=O)n3C)c1 ?
E coli WT exp: -4; Ecoli tolC: -2; CYP2C19 inhib: 78*; CYP2C9 act: 0.5; CYP2C19 act: 0.2; CYP2C9 inhib: 45

What do the screens show for `CCN1CCN(S(=O)(=O)c2ccc(OC)c(Br)c2)CC1`?
E coli WT exp: 10; Ecoli tolC: 0; CYP2C19 inhib: 72*; CYP2C9 act: 2.6*; CYP2C19 act: 0.3; CYP2C9 inhib: -159

What do the screens show for `Cc1ccc2nc(SCC(=O)c3ccc(Cl)s3)[nH]c2c1`?
E coli WT exp: -3; CYP2C19 inhib: 48; CYP2C9 act: 0.4; CYP2C19 act: 0.5; CYP2C9 inhib: 60*

How did c1csc(-c2nn3c(Cn4cnc5ccccc54)nnc3s2)c1 do in these assays?
E coli WT exp: 1; Ecoli tolC: 8; CYP2C19 inhib: 58*; CYP2C9 act: 0.8; CYP2C19 act: 0.4; CYP2C9 inhib: 18

How did COc1ccc(CNC(=O)COC(=O)c2cnccn2)cc1 do in these assays?
E coli WT exp: 3; CYP2C19 inhib: 64*; CYP2C9 act: 0.8; CYP2C19 act: 0.4; CYP2C9 inhib: 21

How did Cc1ccc2c(c1)CCCN2C(=O)c1c(C)noc1C do in these assays?
E coli WT exp: 1; Ecoli tolC: -7; CYP2C19 inhib: 47; CYP2C9 act: 0.6; CYP2C19 act: 0.5; CYP2C9 inhib: 35

Results for CCOC(=O)c1c(N)sn(-c2ccccc2)c1=S ?
E coli WT exp: -2; Ecoli tolC: -5; CYP2C19 inhib: 17; CYP2C9 act: 0.9; CYP2C19 act: 0.8; CYP2C9 inhib: 14

What do the screens show for `Cc1cc(C)cc(NC(=O)Cn2c(=O)oc3cc(S(=O)(=O)N4CC(C)CC(C)C4)ccc32)c1` (stereo unspecified)?
E coli WT exp: -4; CYP2C19 inhib: 31; CYP2C9 act: 0.4; CYP2C19 act: 0.7; CYP2C9 inhib: 56*

Results for c1ccc(Cc2nnc3sc(-c4cccs4)nn23)cc1 ?
E coli WT exp: -3; Ecoli tolC: 30; CYP2C19 inhib: 60*; CYP2C9 act: 0.5; CYP2C19 act: 0.4; CYP2C9 inhib: 55*

What do the screens show for `O=S(=O)(c1ccc(SCCO)nc1)N1CCCC1`?
E coli WT exp: 2; Ecoli tolC: -2; CYP2C19 inhib: 38; CYP2C9 act: 1.2; CYP2C19 act: 0.6; CYP2C9 inhib: -20

Results for Cn1c2c(c(=O)n(C)c1=O)C1c3cc(Cl)ccc3OCC1CO2 (stereo unspecified) ?
E coli WT exp: -16; CYP2C19 inhib: 69*; CYP2C9 act: 0.9; CYP2C19 act: 0.3; CYP2C9 inhib: 7

What do the screens show for `Cc1cc(C)n(C(=O)c2cccc(S(=O)(=O)N3CCCC3)c2)n1`?
E coli WT exp: 0; Ecoli tolC: -17; CYP2C19 inhib: 76*; CYP2C9 act: 0.3; CYP2C19 act: 0.2; CYP2C9 inhib: 72*

Results for CCCCn1c(N)c(N(CCC(C)C)C(=O)CSc2nnc(C)s2)c(=O)[nH]c1=O ?
E coli WT exp: -1; Ecoli tolC: -18; CYP2C19 inhib: 16; CYP2C9 act: 1; CYP2C19 act: 0.8; CYP2C9 inhib: 4

What do the screens show for `CC1CC(C)CN(c2ncc3c(n2)CC(c2ccc(Cl)cc2)CC3=O)C1` (stereo unspecified)?
E coli WT exp: -13; Ecoli tolC: 21; CYP2C19 inhib: 43; CYP2C9 act: 0.2; CYP2C19 act: 0.6; CYP2C9 inhib: 78*

What do the screens show for `COc1cc2[nH]c3c(N4CCN(c5ccc(Cl)cc5)CC4)ncnc3c2cc1OC`?
E coli WT exp: -11; Ecoli tolC: 6; CYP2C19 inhib: 4; CYP2C9 act: 0.9; CYP2C19 act: 1; CYP2C9 inhib: 6

What do the screens show for `Cc1nnc(SC(C)C(=O)Nc2ccc(S(=O)(=O)N3CCCCCC3)cc2)s1` (stereo unspecified)?
E coli WT exp: -3; Ecoli tolC: 37; CYP2C19 inhib: 25; CYP2C9 act: 0.6; CYP2C19 act: 0.7; CYP2C9 inhib: 44

Screening results: PubChem BioAssay, several laboratories
